ChEMBL document CHEMBL5724801, “EUbOPEN Chemogenomics Library - Multiplex” (2024)
Where “and” joins values, the source holds several entries; their conditions need not be identical. Identical values can stand only once.

Each molecule was assayed on Fibroblast (assay: Multiplex assay against human fibroblast). Details: 12 h, 1 µM, compound concentration 1 uM.
Assay type: toxicity, cell-based
Summary of the method: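 Imaging took place on a CQ1 microscope at 37°C and 5% CO2 once compound had been added to live cells stained at seeding with Hoechst33342, BioTracker Green Microtubule Cytoskeleton Dye, MitoTracker Red and Annexin V Alexa Fluor 680. CellPathfinder machine-learning gating classed cells as Hoechst high-intensity objects or normal cells, classed normal cells as having healthy, pyknosed or fragmented nuclei, and classed pyknosed cells as mitotic or apoptotic. Tubulin, mitochondrial-mass and membrane-permeability phenotypes are per cents of the healthy-nucleus cells.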

Compound	Population Apoptotic (%)	Population Fragmented Nuclei (%)	Population Healthy Nuclei (%)	Population Hoechst High Intensity Objects (%)	Population Membrane Permeable-Phenotype (%)	Population Mitochondria Different-Phenotype (%)	Population Mitotic Cells (%)	Population Normal (%)	Population Pyknosed Nuclei (%)	Population Tubulin-Different-Phenotype (%)
COc1cc(Nc2ncc3c(n2)-c2ccc(Cl)cc2C(c2c(F)cccc2OC)=NC3)ccc1C(=O)O [ALISERTIB]	39% and 42%	11% and 18%	66% and 47%	1% and 8%	2% and 7%	4% and 7%	60% and 57%	98% and 91%	21% and 33%	23% and 41%
COC[C@@H](CC(C)C)NC1=N/C(=C\c2ccc3ncsc3c2)C(=O)N1C	28.21% and 31.58%	27.8% and 24.34%	58.12% and 69.41%	0%	3.73% and 4.27%	9.94% and 6.64%	71.79% and 68.42%	100%	14.08% and 6.25%	13.66% and 33.18%

Same assay, conditions: 12 h, 1 µM, compound concentration 1 uM

Compound	Total Cell Count
COC[C@@H](CC(C)C)NC1=N/C(=C\c2ccc3ncsc3c2)C(=O)N1C	277 and 304

Same assay, conditions: 12 h, 10 µM, compound concentration 10 uM

Compound	Population Apoptotic (%)	Population Fragmented Nuclei (%)	Population Healthy Nuclei (%)	Population Hoechst High Intensity Objects (%)	Population Membrane Permeable-Phenotype (%)	Population Mitochondria Different-Phenotype (%)	Population Mitotic Cells (%)	Population Normal (%)	Population Pyknosed Nuclei (%)	Population Tubulin-Different-Phenotype (%)
COc1cc(Nc2ncc3c(n2)-c2ccc(Cl)cc2C(c2c(F)cccc2OC)=NC3)ccc1C(=O)O [ALISERTIB]	56% and 48%	28% and 35%	47% and 30%	13% and 8%	1% and 4%	22% and 16%	43% and 51%	86% and 91%	24% and 33%	69% and 64%
COC[C@@H](CC(C)C)NC1=N/C(=C\c2ccc3ncsc3c2)C(=O)N1C	–	75.02% and 85.21%	17.78% and 11.87%	13.82% and 16.56%	4.92% and 5.22%	5.46% and 4.48%	87.84% and 51.52%	86.18% and 83.44%	7.19% and 2.92%	16.94% and 38.81%

Same assay, conditions: 12 h, 10 µM, compound concentration 10 uM

Compound	Total Cell Count
COc1cc(Nc2ncc3c(n2)-c2ccc(Cl)cc2C(c2c(F)cccc2OC)=NC3)ccc1C(=O)O [ALISERTIB]	209 and 89
COC[C@@H](CC(C)C)NC1=N/C(=C\c2ccc3ncsc3c2)C(=O)N1C	1194 and 1353

Same assay, conditions: 24 h, 1 µM, compound concentration 1 uM

Compound	Population Apoptotic (%)	Population Fragmented Nuclei (%)	Population Healthy Nuclei (%)	Population Hoechst High Intensity Objects (%)	Population Membrane Permeable-Phenotype (%)	Population Mitochondria Different-Phenotype (%)	Population Mitotic Cells (%)	Population Normal (%)	Population Pyknosed Nuclei (%)	Population Tubulin-Different-Phenotype (%)
COc1cc(Nc2ncc3c(n2)-c2ccc(Cl)cc2C(c2c(F)cccc2OC)=NC3)ccc1C(=O)O [ALISERTIB]	36% and 48%	12% and 26%	69% and 47%	2% and 4%	2% and 4%	6%	63% and 51%	97% and 95%	18% and 26%	28% and 47%
COC[C@@H](CC(C)C)NC1=N/C(=C\c2ccc3ncsc3c2)C(=O)N1C	32.26% and 29.41%	28.52% and 23.81%	60.56% and 70.41%	0%	1.16% and 4.83%	10.47% and 6.28%	67.74% and 70.59%	100%	10.92% and 5.78%	18.02% and 35.27%

Same assay, conditions: 24 h, 1 µM, compound concentration 1 uM

Compound	Total Cell Count
COc1cc(Nc2ncc3c(n2)-c2ccc(Cl)cc2C(c2c(F)cccc2OC)=NC3)ccc1C(=O)O [ALISERTIB]	123
COC[C@@H](CC(C)C)NC1=N/C(=C\c2ccc3ncsc3c2)C(=O)N1C	284 and 294

Same assay, conditions: 24 h, 10 µM, compound concentration 10 uM

Compound	Population Apoptotic (%)	Population Fragmented Nuclei (%)	Population Healthy Nuclei (%)	Population Hoechst High Intensity Objects (%)	Population Membrane Permeable-Phenotype (%)	Population Mitochondria Different-Phenotype (%)	Population Mitotic Cells (%)	Population Normal (%)	Population Pyknosed Nuclei (%)	Population Tubulin-Different-Phenotype (%)
COc1cc(Nc2ncc3c(n2)-c2ccc(Cl)cc2C(c2c(F)cccc2OC)=NC3)ccc1C(=O)O [ALISERTIB]	64% and 56%	29% and 45%	44% and 36%	13% and 5%	1% and 0%	24% and 9%	35% and 43%	86% and 94%	25% and 18%	68% and 71%
COC[C@@H](CC(C)C)NC1=N/C(=C\c2ccc3ncsc3c2)C(=O)N1C	15.79% and 43.33%	73.6% and 85.59%	21.08% and 11.79%	7.03% and 15.44%	6.19% and 3.7%	–	84.21% and 56.67%	92.97% and 84.56%	5.32% and 2.62%	36.73% and 51.85%

Same assay, conditions: 24 h, 10 µM, compound concentration 10 uM

Compound	Total Cell Count
COc1cc(Nc2ncc3c(n2)-c2ccc(Cl)cc2C(c2c(F)cccc2OC)=NC3)ccc1C(=O)O [ALISERTIB]	191 and 93
COC[C@@H](CC(C)C)NC1=N/C(=C\c2ccc3ncsc3c2)C(=O)N1C	1153 and 1354

Same assay, conditions: 48 h, 1 µM, compound concentration 1 uM

Compound	Population Apoptotic (%)	Population Fragmented Nuclei (%)	Population Healthy Nuclei (%)	Population Hoechst High Intensity Objects (%)	Population Membrane Permeable-Phenotype (%)	Population Mitochondria Different-Phenotype (%)	Population Mitotic Cells (%)	Population Normal (%)	Population Pyknosed Nuclei (%)	Population Tubulin-Different-Phenotype (%)
COc1cc(Nc2ncc3c(n2)-c2ccc(Cl)cc2C(c2c(F)cccc2OC)=NC3)ccc1C(=O)O [ALISERTIB]	57% and 38%	15% and 33%	65% and 42%	5%	4% and 7%	5%	42% and 61%	94%	19% and 24%	32% and 54%
COC[C@@H](CC(C)C)NC1=N/C(=C\c2ccc3ncsc3c2)C(=O)N1C	32.14% and 52.94%	34.66% and 16.78%	57.39% and 77.27%	0%	1.98% and 1.36%	7.43% and 5.43%	67.86% and 47.06%	100%	7.95% and 5.94%	–

Same assay, conditions: 48 h, 1 µM, compound concentration 1 uM

Compound	Total Cell Count
COc1cc(Nc2ncc3c(n2)-c2ccc(Cl)cc2C(c2c(F)cccc2OC)=NC3)ccc1C(=O)O [ALISERTIB]	115
COC[C@@H](CC(C)C)NC1=N/C(=C\c2ccc3ncsc3c2)C(=O)N1C	352 and 286

Same assay, conditions: 48 h, 10 µM, compound concentration 10 uM

Compound	Population Apoptotic (%)	Population Fragmented Nuclei (%)	Population Healthy Nuclei (%)	Population Hoechst High Intensity Objects (%)	Population Membrane Permeable-Phenotype (%)	Population Mitochondria Different-Phenotype (%)	Population Mitotic Cells (%)	Population Normal (%)	Population Pyknosed Nuclei (%)	Population Tubulin-Different-Phenotype (%)
COc1cc(Nc2ncc3c(n2)-c2ccc(Cl)cc2C(c2c(F)cccc2OC)=NC3)ccc1C(=O)O [ALISERTIB]	84% and 66%	38% and 37%	35% and 51%	23% and 8%	5% and 2%	37% and 15%	15% and 33%	76% and 91%	26% and 11%	80% and 65%
COC[C@@H](CC(C)C)NC1=N/C(=C\c2ccc3ncsc3c2)C(=O)N1C	14.55% and 28.57%	76.66% and 86.7%	18.12% and 11%	20.81% and 19.66%	13.61% and 14.18%	1.57% and 10.45%	85.45% and 71.43%	79.19% and 80.34%	5.22% and 2.3%	27.75% and 50.75%

Same assay, conditions: 48 h, 10 µM, compound concentration 10 uM

Compound	Total Cell Count
COc1cc(Nc2ncc3c(n2)-c2ccc(Cl)cc2C(c2c(F)cccc2OC)=NC3)ccc1C(=O)O [ALISERTIB]	188 and 85
COC[C@@H](CC(C)C)NC1=N/C(=C\c2ccc3ncsc3c2)C(=O)N1C	1331 and 1516
